Consider three compounds from ChEMBL document CHEMBL2434878, “Synthesis and antimycobacterial activity of analogues of the bioactive natural products sampangine and cleistopholine” (Eur J Med Chem, 2013).

In experiment [1] the test system is Mycobacterium tuberculosis. Description: Antimicrobial activity against multidrug-resistant Mycobacterium tuberculosis LAM-1 at 1 uM by Bactec 460 TB method relative to control. The experiment is classed as functional. Particulars: read-out: GI. Summed up: (§1)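 MDR clinical isolate LAM-1 was precultured in a BACTEC vial to growth index 300, then inoculated into a fresh vial with compound (dilutions made at 40-fold final in 7H9-10% OADC). 14CO2 release from 14C-palmitic acid was read daily.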

Experiment [2] concerns Mycobacterium tuberculosis. Description: Antimicrobial activity against multidrug-resistant Mycobacterium tuberculosis LAM-1 at 5 uM by Bactec 460 TB method relative to control. The experiment is classed as functional. The conditions noted are these: read-out: GI. The procedure, abridged:
as §1

For `COc1ccc(-c2cc3c4c(nccc4n2)-c2ccccc2C3=O)cc1`, the inhibition of growth at 1 µM in experiment [1] was found to be 90%. In addition, the inhibition of growth at 5 µM in experiment [2] was determined as 99%.
The like results for `COc1ccc(-c2cc(O)c3c(c2)C(=O)c2ccccc2C3=O)cc1` were, in that order, 90% and 99%.
In the case of `COc1ccc(-c2cc3c(c(/C=C/N(C)C)n2)C(=O)c2ccccc2C3=O)cc1`, in experiment [1], the inhibition of growth at 1 µM is 90%. Moreover, the inhibition of growth at 5 µM in experiment [2] turned out to be 99%.
